Compound activity: PubChem, several laboratories
Most compounds without a hit are left out; they make up all but 2.2% or so of the library.
ABHD5 PLIN5 PPI: ABHD5-PLIN5 interaction inhibitors, primary screen, cell lysate, split luciferase complementation, luminescence; Split G. princeps luciferase complementation, 4 h; inhibition, % at 4 µM; actives 0.78% (n = 360,000); AID 602281, 2012;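 active = inhibition above the mean inhibition across every tested compound plus 3 SD, cut at about 22% in these data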
PfGluPho inh: PfG6PD enzyme inhibitors, primary screen, biochemical, fluorescence intensity, uHTS; AID 504690, 2011; inhibition, % at 20 µM; actives 0.78% (n = 350,000); glucose-6-phosphate dehydrogenase-6-phosphogluconolactonase (Plasmodium falciparum 3D7); PfGluPho enzyme, NADPH resazurin-diaphorase fluorescence;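 active = inhibition reaching at least a set limit at 20 µM in the primary screen, cut at about 59% in these data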
HKDC1 inh: HKDC1 hexokinase inhibitors, primary screen, biochemical, fluorescence, uHTS | actives 0.16% (n = 340,000) | AID 493160, 2011 | Q2TB90 | recombinant HKDC1, G6PDH/diaphorase resazurin coupled fluorescence | inhibition, % at 20 µM;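 active = inhibition above about 35% when tested at 20 µM, limit read from the data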
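Material – in-house recombinant HK5 (HKDC1) enzyme · Quantity – HKDC1 at 5 µg/mL · Buffer or medium – pH 8.0 Tris buffer with 10 mM MgCl2 · Reagent – glucose with 1 mM ATP · Dosing – single 20 µM dose · Times – reaction time 90 min, room temperature, protected from light · Technique – resorufin fluorescence at 613 nm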
Exocytosis inh: LAMP-1 surface exposure blockers, TALL-104 cells – cell-based, flow cytometry, MLPCN library, primary screen; actives 0.66% (n = 360,000); TALL-104 LAMP-1 surface exposure; cells stimulated with thapsigargin and PMA; inhibition, % at 10 µM;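 active = inhibition above about 55%, limit read from the data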
PfG6PD confirm: PfG6PD inhibitors, hit retest, confirmation, biochemical, fluorescence intensity, single concentration; recombinant PfGluPho, NADPH-diaphorase-resazurin fluorescence; actives 34% (n = 2,400); inhibition, % at 20 µM; AID 504753, 2011; shares compounds with PfGluPho inh;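 active = inhibition of at least 50% at 20 µM in any single replicate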
Diaph ctr 10uM: diaphorase inhibitors and chemical oxidizers, confirmation, counter-screen for P. falciparum G6PD inhibitor project, biochemical, fluorescence intensity, 10 µM NADPH. inhibition, % at 20 µM. actives 39% (n = 820). shares compounds with PfGluPho inh. diaphorase-coupled resazurin reduction, NADPH 10 uM;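 active = average inhibition reaching 50% or more with the compound at 20 µM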;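 note: resorufin red fluorescence formed as diaphorase reduces resazurin using NADPH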
Diaphorase 30uM: diaphorase inhibitors and chemical oxidizers, confirmation, counter-screen for P. falciparum G6PD inhibitor project, biochemical, fluorescence intensity, 30 µM NADPH; shares compounds with PfGluPho inh; Diaphorase/resazurin coupled assay, resorufin fluorescence; inhibition, % at 20 µM; actives 29% (n = 820); AID 504863, 2011;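 active = inhibition averaging 50% or more, tested at 20 µM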
A number is an active result; . = inactive; / = not tested or not shown.

SMILES	ABHD5 PLIN5 PPI	PfGluPho inh	HKDC1 inh	Exocytosis inh	PfG6PD confirm	others
CC(C)(C)c1ccc(C(=O)COC(=O)CN2C(=O)NC3(CCCC3)C2=O)cc1	.	.	.	.	/
COc1ccc(C(=O)/C=C/c2ccc(N3CCCCC3)c([N+](=O)[O-])c2)cc1	.	.	.	.	/
O=C(NN1CCCCC1)c1ccc(COc2ccc(Cl)cc2)cc1	.	.	.	.	/
Cn1c2ccccc2c(=O)c2cc(C#Cc3ccc(N)cc3)ccc21	.	79.3	.	.	.
O=C(O)c1cc(S(=O)(=O)N2CCOCC2)ccc1N1CCCCC1	.	.	.	.	/
O=[N+]([O-])c1cc2oc3c(c2c(C=NCc2ccccc2)c1O)CCCC3	.	.	.	.	/
COCC(C)n1c(C)cc(C(=O)CSc2nc(C)c(C)c(C)n2)c1C (configuration not stated)	.	60	.	.	.
Cc1cn(CC(=O)NCC(c2ccccc2)c2ccccc2)c(=O)[nH]c1=O	.	.	.	.	/
O=C1c2ccccc2C(Nc2ccc3c(c2)OCO3)N1Cc1ccco1 (configuration not stated)	.	61.1	.	.	.
O=C(Nc1cc(S(=O)(=O)N2CCOCC2)ccc1N1CCCCC1)c1ccc(Cl)cc1	.	80	.	.	.
CCOC(=O)c1c(NC(=O)C2CCCO2)sc(C(=O)OC(C)(C)C)c1C (configuration not stated)	.	63	.	.	.
COc1ccccc1NC(=O)Nc1nn(C)c2cccc(N(C)C)c12	.	64	.	.	.
Cc1ccc2nc(SCC(=O)NC3CCCc4ccccc43)[nH]c2c1 (configuration not stated)	.	75.3	.	.	58.7	Diaph ctr 10uM=64.3;Diaphorase 30uM=.
CCOc1cc(OCC)cc(C(=O)N2CCC[C@@H]2C(=O)N2CCC[C@H]2C(=O)NCc2ccncc2)c1	.	/	/	.	/
COc1ccc(C(=O)Nc2nc3ccccc3s2)c(OC)c1	.	76	.	.	.
CCOC(=O)CCc1nc2ccccc2[nH]1	.	.	.	.	/
Cc1c(C(=O)Nc2ccccc2)cn2c(nc3ccccc32)c1C#N	.	.	.	.	/
COc1cc(C2CC(=O)N3CN(Cc4ccco4)CSC3=C2C#N)ccc1OCc1ccccc1 (configuration not stated)	.	60.3	.	.	.
COc1ccc(C=CC(=O)c2ccc([N+](=O)[O-])cc2)cc1	.	.	.	.	/
CNC1=C(N(C(C)=O)c2ccc(Br)cc2)C(=O)c2ccccc2C1=O	.	.	.	.	/
CN(C)C(=O)c1cccc(-c2cccc3nccn23)c1	.	/	/	.	/
COc1cc(CNc2ccc(O)cc2)cc(Br)c1OCc1ccccc1F	.	60.2	.	.	.
CN1CCN(c2ccccc2NC(=O)COc2ccc(Cl)cc2)CC1	.	.	.	.	/
COc1cc(S(=O)(=O)NCC(c2ccco2)N2CCCCC2)ccc1NC(C)=O (configuration not stated)	.	.	.	.	/
Cc1ccc(N2C(=O)N(CC(=O)Nc3ccc(C)c(C)c3)C(=O)C2C)cc1 (configuration not stated)	.	.	.	.	/
SMILES	ABHD5 PLIN5 PPI	PfGluPho inh	HKDC1 inh	Exocytosis inh	PfG6PD confirm	others
O=C(COc1cccc2ccccc12)N/N=C/c1ccccc1OCc1ccc(C(=O)O)cc1	.	76.8	.	.	.
NS(=O)(=O)c1ccc(CNC(=O)c2sccc2-c2ccccc2)cc1	.	.	.	.	/
COc1ccc(C(=O)Nc2sc(C)c(-c3ccccc3)c2C#N)cc1OC	.	66.6	.	.	.
O=c1nc(/C=C/c2cccn2-c2ccc([N+](=O)[O-])cc2)cc(C(F)(F)F)[nH]1	.	.	.	.	/
C=CCCC1(C)C(=O)N(c2ccccc2)c2ccccc21 (configuration not stated)	.	.	.	.	/
COc1ccc(C(=O)N2C=Cc3ccccc3C2C#N)cc1 (configuration not stated)	.	.	/	.	/
CCCCOc1cccc2c(=O)n(CC(=O)Nc3ccc4c(c3)OCCO4)ccc12	.	/	/	.	/
O=C(Nc1cc(S(=O)(=O)N2CCOCC2)ccc1N1CCCC1)c1ccc(Cl)cc1	.	60	.	.	.
COc1ccc(NC(=O)c2ccccn2)cc1	.	.	.	.	/
Cc1ccc(C(=O)N/C(=C\c2ccc(-c3cccc([N+](=O)[O-])c3)o2)C(=O)NCCCN(C)C)cc1	.	.	.	.	/
O=C(Nc1ccc2nc(N3CCOCC3)sc2c1)c1cc2ccccc2o1	.	.	/	.	/
O=C1c2ccccc2C(=O)N1Cc1nc2ccccc2c(=O)n1Cc1ccco1	/	.	.	/	/
O=C(CSc1ccccc1)N1CCCC(N2CCN(c3cccc(Cl)c3)CC2)C1 (configuration not stated)	.	/	/	.	/
COc1ccc(C2CC(=O)N3CN(Cc4ccco4)CSC3=C2C#N)cc1 (configuration not stated)	.	59.2	.	.	.
O=S(=O)(NNc1ncc(C(F)(F)F)cc1Cl)c1ccc(F)cc1F	.	64.8	.	.	.
Cc1ccc(Nc2n[nH]c(=S)s2)cc1F	.	72.2	.	.	.
N#CC1=C2SCN(Cc3ccccc3)CN2C(=O)CC1c1cccs1 (configuration not stated)	.	70.9	.	.	.
Cc1nnc(SCc2nc3scc(-c4ccccc4)c3c(=O)[nH]2)s1	.	60	.	.	.
COc1ccc(NC(=O)c2nc3ccccc3s2)cc1	.	79	.	.	.
CCC(OC(=O)c1ccc(S(C)(=O)=O)c([N+](=O)[O-])c1)C(=O)NC1C2CC3CC(C2)CC1C3 (configuration not stated)	.	/	/	.	/
S=c1[nH]nc(Nc2ccc(Cl)cc2)s1	.	64.5	.	.	.
COc1cc(CNc2ccc(N3CCCC3)cc2)ccc1OCc1ccccc1F	.	97.4	.	.	59.3	Diaph ctr 10uM=.;Diaphorase 30uM=.
Cc1cc(C)c2c(=O)n(CC(=O)Nc3cccc(Cl)c3C)sc2n1	48	106	.	65	85	Diaph ctr 10uM=.;Diaphorase 30uM=.
Cc1ccc(-c2nn(-c3ccccc3)cc2/C=N/NC(=O)c2ccncc2)o1	.	59.6	.	.	.
CNS(=O)(=O)c1ccc2nc(NC(=O)c3ccc(N4C(=O)CCC4=O)cc3)sc2c1	.	63.5	.	.	.
